Experimental data from ChEMBL document CHEMBL5150051, “Identification and Characterization of a Novel Indoleamine 2,3-Dioxygenase 1 Protein Degrader for Glioblastoma” (J Med Chem, 2022).
The source made the active and inactive calls. No cut-off for these calls is given here.

Key:
[1] = molecular target: T1, Protein cereblon/Indoleamine 2,3-dioxygenase 1 (Homo sapiens, UniProt P14902+Q96SW2); assay: Binding affinity to CRBN /IDO1 (unknown origin) assessed as ternary complex stability by measuring half-life by bio-layer interferometry assay; type: protein assay
Outline: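 For the ternary complex, compound was preincubated with a 25-fold molar excess of CRBN, and binding of this binary complex to IDO1 was followed in real time.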

[2] = molecular target: T1, Protein cereblon/Indoleamine 2,3-dioxygenase 1; assay: Protac activity at IDO1/CRBN in IFNgamma-stimulated human CD18 cells assessed as IDO1 degradation by measuring decrease in intracellular protein level measured after 24 hrs by Western blotting analysis; type: cell-based; details: CD18 cell, DDE = dose-dependent effect
[3] = molecular target: T1, Protein cereblon/Indoleamine 2,3-dioxygenase 1; assay: Protac activity at IDO1/CRBN in IFNgamma-stimulated human SK-OV-3 cells assessed as IDO1 degradation by measuring decrease in intracellular protein level measured after 24 hrs by Western blotting analysis; type: cell-based; details: dose 1-10 µM, DDE = dose-dependent effect
Ido1/Crbn (Mus musculus) = Ido1/Crbn (Mus musculus) (UniProt P28776+Q8C7D2); assay: Protac activity at IDO1/CRBN in IFNgamma-stimulated mouse GL261 cells assessed as IDO1 degradation by measuring decrease in intracellular protein level measured after 24 hrs by Western blotting analysis; type: cell-based; details: dose 1-10 µM, DDE = dose-dependent effect
[4] = molecular target: T1, Protein cereblon/Indoleamine 2,3-dioxygenase 1; assay: Protac activity at CRBN/IDO1-FLAG expressed in human U87 cells assessed as IDO1 degradation measured at 1 to 10 uM after 24 hrs by Western blotting analysis; type: cell-based; details: dose 1-10 µM
[5] = molecular target: T1, Protein cereblon/Indoleamine 2,3-dioxygenase 1; assay: Protac activity at CRBN/IDO1-FLAG expressed in human U87 cells assessed as IDO1 degradation in intracellular cytoplasmic compartment measured at 1 to 10 uM after 24 hrs by Western blotting analysis; type: subcellular; details: Cytoplasm, dose 1-10 µM
[6] = molecular target: T1, Protein cereblon/Indoleamine 2,3-dioxygenase 1; assay: Protac activity at CRBN/IDO1 non-enzyme mediated p65 phosphorylation in enzyme-null cDNA transfected in IFNgamma-stimulated human U87 cells measured at 0.1 to 10 uM after 24 hrs by Western blotting analysis; type: cell-based; details: dose 0.1-10 µM
[7] = molecular target: T1, Protein cereblon/Indoleamine 2,3-dioxygenase 1; assay: Protac activity at CRBN/IDO1 in human U87 cells assessed as decrease in phosphorylated NF-kappaB p65 in nucleus at 1 to 10 uM measured after 24 hrs by Western blot analysis; type: cell-based; details: dose 1-10 µM
[8] = Drug uptake in C57BL/6 mouse intestine at 50 mg/kg, ip treated 5 days/week for 3 weeks by LC/MS/MS analysis; type: ADME, organism-based; details: in vivo, 504 h
[9] = Drug uptake in C57BL/6 mouse liver at 100 mg/kg, ip treated 5 days/week for 3 weeks by LC/MS/MS analysis; type: ADME, organism-based; details: in vivo, 504 h
[10] = Half life in C57BL/6 mouse plasma at 25 mg/kg, ip; type: ADME, organism-based
[11] = Cmax in C57BL/6 mouse brain at 25 mg/kg, ip; type: ADME, organism-based; parameters: dose 25 mg/kg, route ip
Mus musculus [12] = assay: In vivo Protac activity at IDO1/CRBN in GL261 cells expressing mIDO1 cDNA mouse model assessed as decrease in IDO1 protein level in tumor measured at 25 mg/kg, ip
Mus musculus [13] = assay: In vivo Protac activity at IDO1/CRBN in luciferase-modified GL261 cells engrafted mouse cancer model assessed as increase in survival time measured at 25 mg/kg, ip treated 14 days post tumor implantation; details: time 14 day
[14] = molecular target: T1, Protein cereblon/Indoleamine 2,3-dioxygenase 1; assay: Protac activity at IDO1/CRBN in IFNgamma-stimulated human U87 cells assessed as IDO1 degradation by measuring decrease in protein level measured at 10 uM continuous upto 72 hrs by Western blotting analysis; details: U87 cell

T1 sequence (P14902 whole entry, looked up): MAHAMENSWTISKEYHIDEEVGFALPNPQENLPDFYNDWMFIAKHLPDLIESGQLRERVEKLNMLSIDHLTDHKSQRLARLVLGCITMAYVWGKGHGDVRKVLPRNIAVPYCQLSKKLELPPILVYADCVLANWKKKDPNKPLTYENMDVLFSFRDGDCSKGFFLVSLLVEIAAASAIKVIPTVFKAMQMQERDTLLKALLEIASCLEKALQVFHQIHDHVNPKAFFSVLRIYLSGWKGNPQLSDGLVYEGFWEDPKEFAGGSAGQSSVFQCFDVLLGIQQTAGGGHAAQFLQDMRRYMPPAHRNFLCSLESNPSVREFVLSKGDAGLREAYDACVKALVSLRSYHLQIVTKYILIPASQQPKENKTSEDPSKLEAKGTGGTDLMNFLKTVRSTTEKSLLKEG
T1 sequence (Q96SW2 whole entry, looked up): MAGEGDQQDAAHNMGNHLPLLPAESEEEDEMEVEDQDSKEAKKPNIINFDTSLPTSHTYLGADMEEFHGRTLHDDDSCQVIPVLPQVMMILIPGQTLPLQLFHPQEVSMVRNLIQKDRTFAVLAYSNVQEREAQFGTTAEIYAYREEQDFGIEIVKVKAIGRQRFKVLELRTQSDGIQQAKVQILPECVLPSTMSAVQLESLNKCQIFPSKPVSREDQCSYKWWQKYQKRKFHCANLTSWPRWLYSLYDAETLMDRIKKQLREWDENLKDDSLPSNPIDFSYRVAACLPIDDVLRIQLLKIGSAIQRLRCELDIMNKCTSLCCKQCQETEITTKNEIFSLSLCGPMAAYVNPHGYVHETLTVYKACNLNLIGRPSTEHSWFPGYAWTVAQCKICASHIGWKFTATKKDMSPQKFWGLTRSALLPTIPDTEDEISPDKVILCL
Chain of Ido1/Crbn (Mus musculus) (P28776 whole entry, looked up): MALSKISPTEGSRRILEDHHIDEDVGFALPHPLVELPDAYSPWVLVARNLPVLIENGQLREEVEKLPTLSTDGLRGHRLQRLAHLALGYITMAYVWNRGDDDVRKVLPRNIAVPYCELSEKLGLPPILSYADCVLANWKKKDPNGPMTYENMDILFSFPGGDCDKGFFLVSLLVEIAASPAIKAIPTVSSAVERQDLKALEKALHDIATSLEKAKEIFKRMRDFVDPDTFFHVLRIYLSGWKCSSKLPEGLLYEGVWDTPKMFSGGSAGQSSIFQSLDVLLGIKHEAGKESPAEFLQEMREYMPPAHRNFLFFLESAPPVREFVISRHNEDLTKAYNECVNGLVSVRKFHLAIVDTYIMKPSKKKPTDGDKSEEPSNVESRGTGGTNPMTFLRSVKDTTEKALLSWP
Chain of Ido1/Crbn (Mus musculus) (Q8C7D2 whole entry, looked up): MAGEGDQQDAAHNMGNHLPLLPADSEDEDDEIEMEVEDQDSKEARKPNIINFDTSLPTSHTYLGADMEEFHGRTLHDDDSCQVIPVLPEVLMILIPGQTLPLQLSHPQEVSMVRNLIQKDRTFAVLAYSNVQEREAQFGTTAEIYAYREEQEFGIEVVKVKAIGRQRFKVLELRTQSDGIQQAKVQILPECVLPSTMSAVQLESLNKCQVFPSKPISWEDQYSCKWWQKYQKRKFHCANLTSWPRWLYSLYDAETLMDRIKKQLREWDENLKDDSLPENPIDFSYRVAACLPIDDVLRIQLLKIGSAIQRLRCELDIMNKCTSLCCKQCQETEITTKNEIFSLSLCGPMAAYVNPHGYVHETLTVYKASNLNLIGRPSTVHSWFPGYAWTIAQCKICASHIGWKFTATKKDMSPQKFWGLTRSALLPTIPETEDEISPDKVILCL

**Q.** Which T1/2 [1] does the source give for `C[C@@H](C(=O)Nc1ccc(OC2CCN(C(=O)CCOCCOCCNc3cccc4c3C(=O)N(C3CCC(=O)NC3=O)C4=O)CC2)cc1)[C@H]1CC[C@@H](c2ccnc3ccc(F)cc32)CC1` (stereo not given in full) here?
**A.** 7.7 min

**Q.** And the Activity [2]?
**A.** Dde

**Q.** And the Activity [3]?
**A.** Dde

**Q.** And the Activity (Ido1/Crbn (Mus musculus))?
**A.** Dde

**Q.** What about the Activity [4] of the same molecule?
**A.** Active

**Q.** What about the Activity [5] of the same molecule?
**A.** Active

**Q.** And the inhibition [6]?
**A.** Active

**Q.** What about the Activity [7] of the same molecule?
**A.** Active

**Q.** What about the Drug uptake [8] of the same molecule?
**A.** Active

**Q.** And the Drug uptake [9]?
**A.** Active

**Q.** What about the half-life [10] of the same molecule?
**A.** 2.5 h

**Q.** What about the Cmax [11] of the same molecule?
**A.** 2000 nM

**Q.** And the Activity (Mus musculus [12])?
**A.** Active

**Q.** And the Time (Mus musculus [13])?
**A.** 45 days

**Q.** And the Activity [14]?
**A.** Active
